# Data from ChEMBL document CHEMBL4689842, “EUbOPEN Chemogenomics Library wave 1” (2021).
# Tested on: Fibroblast
# Test: Multiplex assay against human fibroblast
# Assay type: toxicity, cell-based
# Outline: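 On a CQ1 microscope at 37°C and 5% CO2, live cells were imaged after compound addition. They had been stained at seeding with Hoechst33342, BioTracker Green Microtubule Cytoskeleton Dye, MitoTracker Red and Annexin V Alexa Fluor 680. CellPathfinder machine-learning gating assigned cells to Hoechst high-intensity objects or normal cells, normal cells to healthy, pyknosed or fragmented nuclei, and pyknosed cells to mitotic or apoptotic. Tubulin, mitochondrial-mass and membrane-permeability phenotypes are per cents of healthy-nucleus cells.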
# [1] = 12 h, 1 µM, compound concentration 1 uM, replicate 1
# [2] = 12 h, 1 µM, compound concentration 1 uM, replicate 2
# [3] = 12 h, 10 µM, compound concentration 10 uM, replicate 1
# [4] = 12 h, 10 µM, compound concentration 10 uM, replicate 2
# [5] = 24 h, 1 µM, compound concentration 1 uM, replicate 1
# [6] = 24 h, 1 µM, compound concentration 1 uM, replicate 2
# [7] = 24 h, 10 µM, compound concentration 10 uM, replicate 1
# [8] = 24 h, 10 µM, compound concentration 10 uM, replicate 2
# [9] = 48 h, 1 µM, compound concentration 1 uM, replicate 1
# [10] = 48 h, 1 µM, compound concentration 1 uM, replicate 2
# [11] = 48 h, 10 µM, compound concentration 10 uM, replicate 1
# [12] = 48 h, 10 µM, compound concentration 10 uM, replicate 2
smiles,measurement,setting,value
CC(C)NCC(O)COc1ccc(CCOCC2CC2)cc1.Cl (stereo not drawn) [BETAXOLOL HYDROCHLORIDE],Population Apoptotic (%),[1],41%
same,Population Fragmented Nuclei (%),[1],22%
same,Population Healthy Nuclei (%),[1],47%
same,Population Hoechst High Intensity Objects (%),[1],4%
same,Population Membrane Permeable-Phenotype (%),[1],23%
same,Population Mitochondria Different-Phenotype (%),[1],2%
same,Population Mitotic Cells (%),[1],58%
same,Population Normal (%),[1],95%
same,Population Pyknosed Nuclei (%),[1],30%
same,Population Tubulin-Different-Phenotype (%),[1],39%
same,Total Cell Count,[1],84
same,Population Apoptotic (%),[2],100%
same,Population Fragmented Nuclei (%),[2],2%
same,Population Healthy Nuclei (%),[2],95%
same,Population Hoechst High Intensity Objects (%),[2],16%
same,Population Membrane Permeable-Phenotype (%),[2],6%
same,Population Mitotic Cells (%),[2],0%
same,Population Normal (%),[2],83%
same,Population Pyknosed Nuclei (%),[2],2%
same,Population Tubulin-Different-Phenotype (%),[2],9%
same,Total Cell Count,[2],55
same,Population Apoptotic (%),[3],67%
same,Population Fragmented Nuclei (%),[3],17%
same,Population Healthy Nuclei (%),[3],55%
same,Population Hoechst High Intensity Objects (%),[3],16%
same,Population Membrane Permeable-Phenotype (%),[3],10%
same,Population Mitochondria Different-Phenotype (%),[3],17%
same,Population Mitotic Cells (%),[3],32%
same,Population Normal (%),[3],83%
same,Population Pyknosed Nuclei (%),[3],26%
same,Population Tubulin-Different-Phenotype (%),[3],58%
same,Total Cell Count,[3],125
same,Population Apoptotic (%),[4],23%
same,Population Fragmented Nuclei (%),[4],9%
same,Population Healthy Nuclei (%),[4],77%
same,Population Hoechst High Intensity Objects (%),[4],7%
same,Population Membrane Permeable-Phenotype (%),[4],5%
same,Population Mitochondria Different-Phenotype (%),[4],72%
same,Population Mitotic Cells (%),[4],76%
same,Population Normal (%),[4],92%
same,Population Pyknosed Nuclei (%),[4],13%
same,Population Tubulin-Different-Phenotype (%),[4],49%
same,Total Cell Count,[4],107
same,Population Apoptotic (%),[5],30%
same,Population Fragmented Nuclei (%),[5],20%
same,Population Healthy Nuclei (%),[5],55%
same,Population Hoechst High Intensity Objects (%),[5],9%
same,Population Membrane Permeable-Phenotype (%),[5],30%
same,Population Mitochondria Different-Phenotype (%),[5],4%
same,Population Mitotic Cells (%),[5],70%
same,Population Normal (%),[5],90%
same,Population Pyknosed Nuclei (%),[5],24%
same,Population Tubulin-Different-Phenotype (%),[5],34%
same,Total Cell Count,[5],92
same,Population Apoptotic (%),[6],33%
same,Population Fragmented Nuclei (%),[6],3%
same,Population Healthy Nuclei (%),[6],85%
same,Population Hoechst High Intensity Objects (%),[6],5%
same,Population Membrane Permeable-Phenotype (%),[6],4%
same,Population Mitochondria Different-Phenotype (%),[6],6%
same,Population Mitotic Cells (%),[6],66%
same,Population Normal (%),[6],94%
same,Population Pyknosed Nuclei (%),[6],10%
same,Population Tubulin-Different-Phenotype (%),[6],2%
same,Total Cell Count,[6],59
same,Population Apoptotic (%),[7],74%
same,Population Fragmented Nuclei (%),[7],25%
same,Population Healthy Nuclei (%),[7],50%
same,Population Hoechst High Intensity Objects (%),[7],15%
same,Population Membrane Permeable-Phenotype (%),[7],19%
same,Population Mitochondria Different-Phenotype (%),[7],21%
same,Population Mitotic Cells (%),[7],25%
same,Population Normal (%),[7],84%
same,Population Pyknosed Nuclei (%),[7],23%
same,Population Tubulin-Different-Phenotype (%),[7],64%
same,Total Cell Count,[7],133
same,Population Apoptotic (%),[8],40%
same,Population Fragmented Nuclei (%),[8],7%
same,Population Healthy Nuclei (%),[8],78%
same,Population Hoechst High Intensity Objects (%),[8],5%
same,Population Membrane Permeable-Phenotype (%),[8],5%
same,Population Mitochondria Different-Phenotype (%),[8],78%
same,Population Mitotic Cells (%),[8],60%
same,Population Normal (%),[8],94%
same,Population Pyknosed Nuclei (%),[8],15%
same,Population Tubulin-Different-Phenotype (%),[8],46%
same,Total Cell Count,[8],106
same,Population Apoptotic (%),[9],76%
same,Population Fragmented Nuclei (%),[9],33%
same,Population Healthy Nuclei (%),[9],50%
same,Population Hoechst High Intensity Objects (%),[9],12%
same,Population Membrane Permeable-Phenotype (%),[9],30%
same,Population Mitochondria Different-Phenotype (%),[9],4%
same,Population Mitotic Cells (%),[9],23%
same,Population Normal (%),[9],87%
same,Population Pyknosed Nuclei (%),[9],15%
same,Population Tubulin-Different-Phenotype (%),[9],45%
same,Total Cell Count,[9],95
same,Population Apoptotic (%),[10],83%
same,Population Fragmented Nuclei (%),[10],27%
same,Population Healthy Nuclei (%),[10],67%
same,Population Membrane Permeable-Phenotype (%),[10],13%
same,Population Mitochondria Different-Phenotype (%),[10],1%
same,Population Mitotic Cells (%),[10],16%
same,Population Pyknosed Nuclei (%),[10],4%
same,Population Tubulin-Different-Phenotype (%),[10],35%
same,Total Cell Count,[10],157
same,Population Apoptotic (%),[11],76%
same,Population Fragmented Nuclei (%),[11],41%
same,Population Healthy Nuclei (%),[11],50%
same,Population Hoechst High Intensity Objects (%),[11],24%
same,Population Membrane Permeable-Phenotype (%),[11],22%
same,Population Mitochondria Different-Phenotype (%),[11],4%
same,Population Mitotic Cells (%),[11],23%
same,Population Normal (%),[11],75%
same,Population Pyknosed Nuclei (%),[11],8%
same,Population Tubulin-Different-Phenotype (%),[11],55%
same,Total Cell Count,[11],196
same,Population Apoptotic (%),[12],100%
same,Population Fragmented Nuclei (%),[12],48%
same,Population Hoechst High Intensity Objects (%),[12],20%
same,Population Membrane Permeable-Phenotype (%),[12],15%
same,Population Mitochondria Different-Phenotype (%),[12],2%
same,Population Mitotic Cells (%),[12],0%
same,Population Normal (%),[12],79%
same,Population Pyknosed Nuclei (%),[12],0%
same,Population Tubulin-Different-Phenotype (%),[12],66%
same,Total Cell Count,[12],278
